# Compound activity as filed in PubChem BioAssay.
# The list is not random: actives were taken first. Their share in the collection is about 2.4%.
# aDG glyco up: alpha-DG glycosylation activation. 0.22% of 360,000 active. activation, % at 10 µM. Pro5-aDG cells, alpha-DG glycosylation AlphaScreen (IIH6); 0% Pro5, 100% B10-LARGE cell signal. AID 624168;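 active = activation of at least 8% versus controls, or a plate z-score of at least 8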;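 note: Pro5 are CHO cells carrying HIG-tagged alpha-DG that lacks glycosylation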
# 697 NFkB inh: lowers PMA/ionomycin-induced NF-kB signal in 697 B cells; 697 B-cell NF-kB luciferase reporter, 16 h; inhibition, % at 4 µM; 0.33% of 330,000 active; in the data active = inhibition above about 35%
# MPTP block: permeability transition pore inhibition; isolated mouse mitochondria, Ca2+ swelling absorbance, 30 min; inhibition, % at 10 µM; 1.4% of 360,000 active;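 active = inhibition of 50% or more, scaled per plate between neutral and stimulator controls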;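 note: 0% = DMSO wells given calcium and 100% = 1 mM EGTA wells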
# NR2E3 ag-1: human photoreceptor-specific nuclear receptor agonism; Q9Y5X4; CHO-S Gal4-NCOR/VP16-NR2E3 two-hybrid, luciferase; inhibition of corepressor binding, % at 3.98 µM; 0.35% of 360,000 active;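 active = inhibition above the mean of all tested compounds plus 3 SD, cut at about 70% in these data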;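 note: 0% = DMSO with NR2E3 transfected cells and 100% = cells lacking NR2E3 construct; higher means lower luciferase signal from less NR2E3 corepressor binding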
# Target sequence (Q9Y5X4 whole entry, looked up, the tested form may be a part): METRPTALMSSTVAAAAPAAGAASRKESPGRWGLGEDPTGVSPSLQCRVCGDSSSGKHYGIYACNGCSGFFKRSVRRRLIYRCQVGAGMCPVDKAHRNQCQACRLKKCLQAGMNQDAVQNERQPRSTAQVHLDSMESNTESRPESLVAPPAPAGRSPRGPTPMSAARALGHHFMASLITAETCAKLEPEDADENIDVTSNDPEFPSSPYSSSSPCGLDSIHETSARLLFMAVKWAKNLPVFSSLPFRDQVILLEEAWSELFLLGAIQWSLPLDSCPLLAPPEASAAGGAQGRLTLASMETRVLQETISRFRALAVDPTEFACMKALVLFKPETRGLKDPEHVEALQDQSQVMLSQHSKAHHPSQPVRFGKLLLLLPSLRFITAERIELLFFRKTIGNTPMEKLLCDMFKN
# Jurkat NFkB inh: lowers PMA/ionomycin-induced NF-kB signal in Jurkat cells; PMA/ionomycin-induced NF-kB luciferase reporter, luminescence; inhibition, % at 4 µM; 0.53% of 330,000 active; AID 435003; in the data active = inhibition above about 50%
# NR2E3 ag-2: agonists of human nuclear receptor NR2E3; GST-NR2E3/biotin-RetCOR TR-FRET, 1536-well; Q9Y5X4; 0.12% of 320,000 active; inhibition of corepressor binding, % at 4.78 µM;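 active = percent inhibition above the cutoff of mean plus 3 SD of all tested compounds, set per screening campaign, cut at about 20% in these data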;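 note: 0% = DMSO wells and 100% = biotin wells as full block of FRET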
#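 System: GST-tagged NR2E3 plus biotinylated RetCOR corepressor; Buffer or medium: pH 7.5 Tris-based buffer; Probe or stimulus: RetCOR corepressor, biotinylated, 7 nM; Doses: compound at 4.8 µM, single dose; Schedule: 5 h incubation at 4 °C; Technique: time-resolved FRET; Evaluation: percent inhibition of TR-FRET ratio; Replication: one well per compound, singlicate testing.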
# 697 NFkB conf: lowers PMA/ionomycin-induced NF-kB signal in 697 B cells | shares compounds with 697 NFkB inh | 697 B-cell NF-kB luciferase, 16 h | inhibition, % at 4 µM | 35% of 2,000 active | AID 449746; in the data active = inhibition mostly above about 28%, no sharp cut-off; inactive = mostly below about 22%
# NR2E3 ag conf: confirmation of human NR2E3 agonists; shares compounds with NR2E3 ag-1; CHO-S mammalian two-hybrid NR2E3-NCOR, luciferase luminescence; inhibition, % at 3.98 µM; 51% of 2,300 active; AID 624378;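 active = average inhibition above a cutoff equal to the mean inhibition of all tested compounds plus one SD, cut at about 70% in these data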;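 note: 0% = DMSO in NR2E3 cells and 100% = DMSO in cells lacking NR2E3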
# GAL4-VP16 luc: GAL4-VP16 reporter inhibition in NR2E3 agonist counterscreen. shares compounds with NR2E3 ag-1. CHO-S GAL4-VP16 luciferase reporter, luminescence. inhibition, % at 3.98 µM. 29% of 2,300 active;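 active = mean inhibition above a cutoff equal to the average over all tested compounds plus one standard deviation, cut at about 70% in these data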;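 note: luciferase from a UAS reporter driven by GAL4-VP16 transactivation; 0% = DMSO with VP16-transfected cells and 100% = DMSO with cells lacking VP16; higher means less reporter light so more repression of VP16 activity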
# Starred values were filed as active, the others as inactive; i = inactive; / = no result given.
SMILES,aDG glyco up,697 NFkB inh,MPTP block,NR2E3 ag-1,Jurkat NFkB inh,NR2E3 ag-2,NR2E3 ag conf,GAL4-VP16 luc,others
Oc1c(Br)cc(Br)cc1Oc1ccc(Br)cc1Br,/,/,/,/,/,3.8,/,/,
c1ccc(-c2ccc(-c3n(-c4ccccn4)c4ccccc4[n+]3-c3ccccn3)cc2)cc1,-0.1,/,2.4,-18.0,/,/,/,/,
COc1ccc(C(=O)N2CCCC2=O)cc1,0.0,3.2,-2.5,10.3,1.1,-0.8,/,/,
CC1=CC(=O)C2=C(C)CC(O)C3C(C)C(=O)OC3C12 (stereo not drawn),-0.1,15.8,0.4,-6.5,13.6,-0.5,/,/,
CCC1C2CC3C4N(C)c5ccccc5C45CC(C2C5O)N3C1O (stereo not drawn),0.0,/,-1.6,19.0,/,/,/,/,
COC(=O)C12OCC34C(CC5C(C)=C(O)C(=O)CC5(C)C3C(O)C1O)OC(=O)C(OC(=O)/C=C(\C)C(C)C)C24 (stereo not drawn),-0.4,/,-0.8,103.0*,/,/,99.7*,100.0*,
CN(C)P(=O)(C(Cl)=C(N1CCCCC1)N1CCCCC1)N(C)C,0.4,40.7*,1.8,-7.1,-17.4,-1.9,/,/,697 NFkB conf=23.4
CC(C)CCP(=O)(O)c1ccccc1,-0.1,6.3,-2.5,-6.6,3.8,-0.9,/,/,
Clc1cnc(Oc2ccc(Oc3ncc(Cl)cc3Cl)cc2)c(Cl)c1,0.0,-7.3,2.3,-3.0,-9.7,-0.3,/,/,
CC(C)NC(C)C(=O)C12CC3CC(CC(C3)C1)C2 (stereo not drawn),-0.1,7.5,-1.0,0.0,19.7,-2.6,/,/,
COc1ccc(CC2NCC(O)C2OC(C)=O)cc1 (stereo not drawn),-0.5,/,0.2,104.6*,/,/,99.2*,98.6*,
C=CCn1c(O)c(C(CC)=NC(C)c2ccccc2)c(=O)[nH]c1=O (stereo not drawn),-0.2,60.6*,4.7,-11.1,-7.8,-0.1,/,/,697 NFkB conf=38.9*
C#CCCC[C@@H]1OC(=O)CNC(=O)C([C@@H](C)CC)NC(=O)[C@@H]2CCCN2C(=O)C([C@@H](C)CC)OC(=O)[C@H](Cc2ccccc2)N(C)C(=O)[C@H](C(C)C)NC(=O)C1(C)C (stereo partly drawn),0.2,/,-4.5,3.0,/,/,/,/,
CCC1(OC(=O)CN)C(=O)OCc2c1cc1n(c2=O)Cc2cc3ccccc3nc2-1 (stereo not drawn),-0.2,/,-0.9,93.2*,/,4.1,93.9*,56.1,
Cc1cc(C)cc(N2C(=O)NC(=O)/C(=C\c3cccn3-c3ccccc3)C2=O)c1,-0.1,53.3*,5.3,-1.0,10.2,2.8,/,/,697 NFkB conf=61.5*
Cc1nc2cc(-c3cccc(F)c3)nn2c(C)c1CCC(=O)N1CCC2(CC1)OCCO2,-0.2,36.0*,4.1,6.4,17.9,1.2,/,/,697 NFkB conf=35.7*
CCCCn1c(O)c(C(CC)=NC(C)c2ccccc2)c(=O)[nH]c1=O (stereo not drawn),0.3,17.3,-1.8,-10.1,6.2,0.1,/,/,
COc1cccc2c1N=C1CCCC3CN(C(C)=O)CCC123 (stereo not drawn),-0.2,/,-1.2,-12.0,/,/,/,/,
O=c1[nH]c2ccccc2n1C1CCN(C(CCc2ccccc2)c2nnnn2-c2ccc3c(c2)OCCO3)CC1 (stereo not drawn),-0.4,/,-1.7,47.6,/,/,50.7,14.6,
CCN1C[C@]2(CO)CC[C@H](OC)[C@@]34C5C[C@H]6[C@H](OC)C5[C@](O)(C[C@H]6OC)[C@@](O)(C(OC)C23)[C@@H]14 (stereo partly drawn),0.0,9.9,1.4,-39.0,-3.7,4.6,/,/,
CC(C)n1c(=O)c(C=Nc2ccc(F)cc2)c(O)n(Cc2ccco2)c1=O,-0.1,14.8,1.8,-13.8,6.8,1.6,/,/,
c1ccc2c(c1)[IH]c1ccccc1-2,-0.2,/,-2.4,100.5*,/,/,97.5*,88.0*,
CC(=NNC(=S)N1CC2CCC(CC2)C1)c1nccs1,-0.7,/,-0.7,96.1*,/,/,100.3*,84.8*,
COc1ccc(N=C(C)c2c(O)n(C3CCCCC3)c(=O)[nH]c2=O)c(OC)c1,0.6,-24.2,4.8,-13.9,4.5,2.6,/,/,
CC[C@@H](O)C[C@H]1CCC[C@@]2(C[C@@H]3OC(=O)/C=C/[C@@](C)(O)[C@@H](O)[C@H](C)[C@@H](O)[C@H](OC4CCC(N(C)C)C(C)O4)[C@@H](O)[C@](C)(O)CCCCC/C=C/[C@@H]4CC(C)(C)O[C@@]4(O)C[C@H](O2)[C@H]3C)O1 (stereo partly drawn),-0.5,/,-1.0,89.3*,/,/,96.9*,87.1*,
SMILES,aDG glyco up,697 NFkB inh,MPTP block,NR2E3 ag-1,Jurkat NFkB inh,NR2E3 ag-2,NR2E3 ag conf,GAL4-VP16 luc,others
c1ccc2c3c(ccc2c1)OCC1CONC31 (stereo not drawn),/,12.6,/,/,21.4,-3.1,/,/,
Cc1cccc(NC(=O)COC(=O)c2cc(C)n(C3CC3)c2C)c1,-0.1,-6.7,-0.6,-21.0,8.9,2.6,/,/,
CN(C)c1ccc(C(=O)N/N=C/C23CC[C@@H](O)CC2(O)CC[C@@H]2[C@@H]3CCC3(C)C(C4=CC(=O)OC4)CCC23O)cc1 (stereo partly drawn),0.5,i,-0.4,12.3,-11.1,2.5,/,/,697 NFkB conf=-314.0
CC(O)C1C=CC=CC(=O)OC2CC3OC4C5OC5(C)CCC4(COC(=O)C4OC4(C)C(O)CO1)C2(C)C31CO1 (stereo not drawn),0.3,/,-0.8,101.1*,/,/,99.2*,97.4*,
Cc1cc(N=Nc2ccccc2C)ccc1N,-0.3,-329.7,3.8,/,-72.3,-1.3,/,/,697 NFkB conf=-112.8
CC1=C(N2CC2)C(=O)C(CO)=C(N2CC2)C1=O,-0.2,/,-1.7,58.9,/,/,99.4*,96.4*,
CCOP(=O)(CCP(=O)(OCC)OCC)OCC.C[CH2][Sn]([Cl])([Cl])[CH2]C,0.4,/,-1.3,91.5*,/,/,99.6*,-40.6,
CCC(C)C1NC(=O)C(NC(=O)C(CC(C)C)N(C)C(=O)C2CCCN2C(=O)C(C)O)C(C)OC(=O)C(Cc2ccc(OC)cc2)N(C)C(=O)C2CCCN2C(=O)C(CC(C)C)NC(=O)[C@H](C)C(=O)[C@H](C(C)C)OC(=O)CC1O (stereo partly drawn),-0.2,/,-1.1,102.1*,/,/,98.7*,99.6*,
CC(=O)OC1C(=O)OCC23CCC4(C)OC4C2OC2CC(OC(=O)C=CC=CC(=O)OCCC1C)C3(C)C21CO1 (stereo not drawn),-0.5,/,-1.9,101.8*,/,/,98.5*,98.6*,
